Experimental data reported in ChEMBL document CHEMBL3992547, “Antimicrobial activity of rhodanine-3-acetic acid derivatives” (Bioorg Med Chem, 2017).
Values after ≈ are worked out from the molar mass of the structure shown. Active and inactive are the calls of the source. The calls are words filed in the database; no cut-off is given here.

Assays:
Staphylococcus aureus [1] = experiment: Antibacterial activity against Staphylococcus aureus CCM 4516/08 incubated for 24 hrs under dark condition by microdilution broth assay; assay type: functional; details: CCM 4516/08, 24 h
Outline: (§1)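 Broth microdilution per M07-A07, modified, in Mueller-Hinton broth adjusted to pH 7.4 (±0.2). Inoculum is prepared in sterile water to McFarland 0.5 (1.5 × 10⁸ CFU/mL). Plates are incubated in the dark at 35 °C in humid air. MIC is read after 24 and 48 h as at least 95% growth reduction versus control (IC₉₅).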

Trichosporon asahii [2] = experiment: Antifungal activity against Trichosporon asahii 1188 after 24 hrs by microdilution broth assay; assay type: functional; details: Trichosporon asahii, 1188, 24 h
Outline: (§2)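 Broth microdilution per CLSI M27-A3 and M38-A2 in RPMI 1640 with glutamine, buffered to pH 7.0 with MOPS. Compounds are diluted in DMSO. Final inoculum is 5 × 10³ CFU/mL for yeasts and 0.5–5 × 10⁴ CFU/mL for moulds. Plates are incubated in the dark at 35 °C in humid air and read visually and/or at 540 nm after 24 and 48 h. MIC is ≥80% growth reduction (IC₈₀) for yeasts and ≥50% (IC₅₀) for filamentous fungi.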

[3] = tested on: Mycobacterium tuberculosis; experiment: Antimycobacterial activity against Mycobacterium tuberculosis H37Rv 331/88 measured after 14 days by micromethod; assay type: functional; details: H37Rv 331/88, 336 h
Nakaseomyces glabratus [4] = experiment: Antifungal activity against Candida glabrata 20/I after 24 hrs by microdilution broth assay; assay type: functional; outline: as §2
Mycobacterium avium [5] = experiment: Antimycobacterial activity against Mycobacterium avium 330/88 measured after 14 days by micromethod; assay type: functional; details: 330/88, 336 h
Pseudomonas aeruginosa = experiment: Antibacterial activity against Pseudomonas aeruginosa CCM 1961 up to 500 uM incubated for 24 to 48 hrs under dark condition by microdilution broth assay; assay type: functional; outline: as §1
Klebsiella pneumoniae [6] = experiment: Antibacterial activity against ESBL positive Klebsiella pneumoniae J 14368/08 up to 500 uM incubated for 24 to 48 hrs under dark condition by microdilution broth assay; assay type: functional; outline: as §1
Aspergillus fumigatus [7] = experiment: Antifungal activity against Aspergillus fumigatus 231 after 48 hrs by microdilution broth assay; assay type: functional; details: Aspergillus fumigatus, 231, 48 h; outline: as §2
[8] = tested on: Trichophyton mentagrophytes; experiment: Antifungal activity against Trichophyton mentagrophytes 445 after 120 hrs by microdilution broth assay; assay type: functional; details: Trichophyton mentagrophytes, 445, 120 h
Outline: (§3)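 Broth microdilution per CLSI M38-A2 in RPMI 1640 with glutamine, buffered to pH 7.0 with MOPS, with DMSO as diluent. Final inoculum is 0.5–5 × 10⁴ CFU/mL. Plates are incubated in the dark at 35 °C in humid air and read visually and/or at 540 nm after 72 and 120 h. MIC is at least 50% growth reduction versus control.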

Candida tropicalis [9] = experiment: Antifungal activity against Candida tropicalis 156 after 24 hrs by microdilution broth assay; assay type: functional; details: Candida tropicalis, 156, 24 h; outline: as §2
[10] = tested on: Mycobacterium tuberculosis; experiment: Antimycobacterial activity against Mycobacterium tuberculosis H37Rv 331/88 measured after 21 days by micromethod; assay type: functional; details: H37Rv 331/88, 504 h
Enterococcus [11] = experiment: Antibacterial activity against Enterococcus sp. J 14365/08 incubated for 24 hrs under dark condition by microdilution broth assay; details: J 14365/08, 24 h
Mycobacterium kansasii [12] = experiment: Antimycobacterial activity against Mycobacterium kansasii isolate 235/80 after 14 days by micromethod; assay type: functional; details: isolate 235/80, 336 h
Mycobacterium kansasii [13] = experiment: Antimycobacterial activity against Mycobacterium kansasii isolate 6509/96 after 14 days by micromethod; assay type: functional; details: isolate 6509/96, 336 h
[14] = tested on: Staphylococcus epidermidis; experiment: Antibacterial activity against Staphylococcus epidermidis H 6966/08 incubated for 48 hrs under dark condition by microdilution broth assay; assay type: functional; details: H 6966/08, 48 h; outline: as §1
Escherichia coli [15] = experiment: Antibacterial activity against Escherichia coli CCM 4517 incubated for 24 hrs under dark condition by microdilution broth assay; assay type: functional; details: CCM 4517, 24 h; outline: as §1
Mycobacterium avium [16] = experiment: Antimycobacterial activity against Mycobacterium avium 330/88 measured after 21 days by micromethod; assay type: functional; details: 330/88, 504 h
Enterococcus [17] = experiment: Antibacterial activity against Enterococcus sp. J 14365/08 incubated for 48 hrs under dark condition by microdilution broth assay; details: J 14365/08, 48 h
Mycobacterium kansasii [18] = experiment: Antimycobacterial activity against Mycobacterium kansasii isolate 235/80 after 7 days by micromethod; assay type: functional; details: isolate 235/80, 168 h
Pichia kudriavzevii = experiment: Antifungal activity against Candida krusei E28 after 24 to 48 hrs hrs by microdilution broth assay; assay type: functional; outline: as §2
Mycobacterium kansasii [19] = experiment: Antimycobacterial activity against Mycobacterium kansasii isolate 235/80 after 21 days by micromethod; assay type: functional; details: isolate 235/80, 504 h
Staphylococcus aureus [20] = experiment: Antibacterial activity against methicillin-resistant Staphylococcus aureus H 5996/08 incubated for 24 hrs under dark condition by microdilution broth assay; assay type: functional; details: H 5996/08, 24 h
Outline: (§4)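 Microdilution broth method modified per M07-A07, in Mueller-Hinton broth adjusted to pH 7.4 (±0.2). Inoculum made in sterile water to 0.5 McFarland (1.5 × 10⁸ CFU/mL). Plates incubated in the dark at 35 °C in a humid atmosphere, with reads at 24 and 48 h. MIC taken as at least 95% growth reduction (IC₉₅) versus control.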

[21] = tested on: Trichophyton mentagrophytes; experiment: Antifungal activity against Trichophyton mentagrophytes 445 after 72 hrs by microdilution broth assay; assay type: functional; details: Trichophyton mentagrophytes, 445, 72 h; outline: as §3
Staphylococcus aureus [22] = experiment: Antibacterial activity against methicillin-resistant Staphylococcus aureus H 5996/08 incubated for 48 hrs under dark condition by microdilution broth assay; assay type: functional; details: H 5996/08, 48 h; outline: as §4
Nakaseomyces glabratus [23] = experiment: Antifungal activity against Candida glabrata 20/I after 48 hrs by microdilution broth assay; assay type: functional; outline: as §2
Candida tropicalis [24] = experiment: Antifungal activity against Candida tropicalis 156 after 48 hrs by microdilution broth assay; assay type: functional; details: Candida tropicalis, 156, 48 h; outline: as §2
Aspergillus fumigatus [25] = experiment: Antifungal activity against Aspergillus fumigatus 231 after 24 hrs by microdilution broth assay; assay type: functional; details: Aspergillus fumigatus, 231, 24 h; outline: as §2
Klebsiella pneumoniae [26] = experiment: Antibacterial activity against Klebsiella pneumoniae D 11750/08 up to 500 uM incubated for 24 to 48 hrs under dark condition by microdilution broth assay; assay type: functional; outline: as §1
Candida albicans [27] = experiment: Antifungal activity against Candida albicans ATCC 44859 after 24 hrs by microdilution broth assay; assay type: functional; details: ATCC 44859, 24 h; outline: as §2
Staphylococcus aureus [28] = experiment: Antibacterial activity against Staphylococcus aureus CCM 4516/08 incubated for 48 hrs under dark condition by microdilution broth assay; assay type: functional; details: CCM 4516/08, 48 h; outline: as §1
Candida albicans [29] = experiment: Antifungal activity against Candida albicans ATCC 44859 after 48 hrs by microdilution broth assay; assay type: functional; details: ATCC 44859, 48 h; outline: as §2
Lichtheimia corymbifera = experiment: Antifungal activity against Absidia corymbifera 272 after 24 to 48 hrs hrs by microdilution broth assay; assay type: functional; outline: as §2
Mycobacterium kansasii [30] = experiment: Antimycobacterial activity against Mycobacterium kansasii isolate 6509/96 after 7 days by micromethod; assay type: functional; details: isolate 6509/96, 168 h
[31] = tested on: Staphylococcus epidermidis; experiment: Antibacterial activity against Staphylococcus epidermidis H 6966/08 incubated for 24 hrs under dark condition by microdilution broth assay; assay type: functional; details: H 6966/08, 24 h; outline: as §1
[32] = Solubility of the compound in Sula's semisynthetic medium up to 1 mM; assay type: physicochemical
Trichosporon asahii [33] = experiment: Antifungal activity against Trichosporon asahii 1188 after 48 hrs by microdilution broth assay; assay type: functional; details: Trichosporon asahii, 1188, 48 h; outline: as §2
Mycobacterium kansasii [34] = experiment: Antimycobacterial activity against Mycobacterium kansasii isolate 6509/96 after 21 days by micromethod; assay type: functional; details: isolate 6509/96, 504 h
Escherichia coli [35] = experiment: Antibacterial activity against Escherichia coli CCM 4517 incubated for 48 hrs under dark condition by microdilution broth assay; assay type: functional; details: CCM 4517, 48 h; outline: as §1

## O=C(CN1C(=O)CSC1=S)Oc1ccc([N+](=O)[O-])cc1
Staphylococcus aureus [1]
  MIC95: 250 µM (≈ 78.1 µg/mL)
Trichosporon asahii [2]
  MIC80: > 500 µM
[3]
  MIC: 500 µM (≈ 156 µg/mL)
Nakaseomyces glabratus [4]
  MIC80: > 500 µM
Mycobacterium avium [5]
  MIC: 1000 µM (≈ 312 µg/mL)
Pseudomonas aeruginosa
  Activity: inactive
Klebsiella pneumoniae [6]
  Activity: inactive
Aspergillus fumigatus [7]
  MIC50: > 500 µM
[8]
  MIC50: 250 µM (≈ 78.1 µg/mL)
Candida tropicalis [9]
  MIC80: > 500 µM
[10]
  MIC: 500 µM (≈ 156 µg/mL)
Enterococcus [11]
  MIC95: 500 µM (≈ 156 µg/mL)
Mycobacterium kansasii [12]
  MIC: 500 µM (≈ 156 µg/mL)
Mycobacterium kansasii [13]
  MIC: 500 µM (≈ 156 µg/mL)
[14]
  MIC95: 500 µM (≈ 156 µg/mL)
Escherichia coli [15]
  MIC95: > 500 µM
Mycobacterium avium [16]
  MIC: 1000 µM (≈ 312 µg/mL)
Enterococcus [17]
  MIC95: 500 µM (≈ 156 µg/mL)
Mycobacterium kansasii [18]
  MIC: 500 µM (≈ 156 µg/mL)
Pichia kudriavzevii
  Activity: inactive
Mycobacterium kansasii [19]
  MIC: 1000 µM (≈ 312 µg/mL)
Staphylococcus aureus [20]
  MIC95: 500 µM (≈ 156 µg/mL)
[21]
  MIC50: 125 µM (≈ 39 µg/mL)
Staphylococcus aureus [22]
  MIC95: 500 µM (≈ 156 µg/mL)
Nakaseomyces glabratus [23]
  MIC80: > 500 µM
Candida tropicalis [24]
  MIC80: > 500 µM
Aspergillus fumigatus [25]
  MIC50: 500 µM (≈ 156 µg/mL)
Klebsiella pneumoniae [26]
  Activity: inactive
Candida albicans [27]
  MIC80: > 500 µM
Staphylococcus aureus [28]
  MIC95: 500 µM (≈ 156 µg/mL)
Candida albicans [29]
  MIC80: > 500 µM
Lichtheimia corymbifera
  Activity: inactive
Mycobacterium kansasii [30]
  MIC: 500 µM (≈ 156 µg/mL)
[31]
  MIC95: 500 µM (≈ 156 µg/mL)
[32]
  solubility: Soluble
Trichosporon asahii [33]
  MIC80: > 500 µM
Mycobacterium kansasii [34]
  MIC: 500 µM (≈ 156 µg/mL)
Escherichia coli [35]
  MIC95: > 500 µM
